Results published in PMC5720529 (Kidney International Reports, 2016).
Where two headings read alike, the source gives them in different places.

What was measured:
[1] = Kinetic model 2 fitted simultaneously to hemodialysis conditions 2 and 3; assay type: in vitro ADME, bovine
Method in brief: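 Kinetic model 2, an extension of the whole-blood model, was fitted simultaneously to etelcalcetide amounts in reservoirs A and B from all three hemodialysis conditions, using one rate-constant set. Each point was the mean of triplicate samples. Conjugation/deconjugation constants (kc, kdc, kb, kdb) were fixed from model 1; kAB and kBA are forward and reverse dialysis-clearance constants between reservoirs.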

[2] = close to the hematocrit value; cited from earlier work
[3] = cited from earlier work
[4] = assay type: in vitro ADME, bovine
Method in brief: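 Same closed-loop dialyzer setup, with reservoir A holding 0.5 L bovine whole blood warmed to 37 °C. Hemodialysis began immediately after [14C]etelcalcetide and urea, creatinine and vitamin B12 controls were spiked in. Sodium heparin (100 U) was added every 30 min. Both reservoirs were sampled over 2 h for radioactivity and etelcalcetide (formic-acid acidified). Dialyzer-bound material was recovered by 20-min Solvable circulation at 50 ml/min.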

[5] = In vitro hemodialysis, condition 1: buffered aqueous solution; assay type: in vitro ADME
Method in brief: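 Closed-loop in vitro hemodialysis on an Optiflux dialyzer at ambient temperature (~22 °C). Reservoir A held 0.5 L dialysate and no blood; 5 L dialysate was pumped countercurrent from reservoir B. [14C]etelcalcetide plus urea, creatinine and vitamin B12 controls went into reservoir A, with pumps started at once. Both reservoirs were sampled over 2 h for radioactivity and etelcalcetide (acidified, 1% formic acid), then a 20-min Solvable washout.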

[6] = human blood; cited from earlier work
[7] = Whole-blood incubations with etelcalcetide and SAPC; assay type: in vitro ADME; conditions: human whole blood; for sum total of monitored products as % of total M11: etelcalcetide 5 μM
Method in brief: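 Pooled human whole blood (healthy volunteers, n = 3) was incubated in duplicate with [14C]etelcalcetide, unlabelled etelcalcetide or SAPC for up to 6 h at 37 °C, then centrifuged; plasma was acidified with 1% formic acid. TCEP reduction gave total M11; M13 was estimated from the M10 standard curve. Model 1 was fitted by maximum likelihood to duplicate means.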

[8] = Non-covalent plasma protein binding in bovine blood; assay type: in vitro ADME; conditions: data not shown
[9] = assay type: in vitro ADME; conditions: condition 3, bovine whole blood, with 3-hour preincubation at 37 °C
Method in brief: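 Bovine whole blood (0.5 L) spiked with [14C]etelcalcetide was preincubated 3 h at 37 °C before closed-loop dialysis (QB 50 ml/min, QD 250 ml/min, countercurrent, 5 L dialysate). Heparin (100 U) was added hourly. Reservoirs A and B were sampled for radioactivity and etelcalcetide, followed by a Solvable washout of the dialyzer.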

[10] = CKD patients on hemodialysis; cited from earlier work

Molecule: CC(=O)N[C@H](CSSC[C@H](N)C(=O)O)C(=O)N[C@H](C)C(=O)N[C@H](CCCNC(=N)N)C(=O)N[C@H](CCCNC(=N)N)C(=O)N[C@H](CCCNC(=N)N)C(=O)N[C@H](C)C(=O)N[C@H](CCCNC(=N)N)C(N)=O [etelcalcetide, Etelcalcetide]
- hemodialysis clearance as % of blood flow rate ([1]; conditions 2 and 3, presence of bovine blood): ~70%
- hemodialysis clearance ([1]; conditions 2 and 3, presence of bovine blood, from kAB, QB 50 ml/min): 36 mL/min
- elimination rate constant in blood as % of that in the absence of blood ([1]; in vitro hemodialysis, bovine blood vs dialysate): 60%
- kBA, reverse rate constant of hemodialysis clearance, reservoir B to A ([1]; model 2 fit, conditions 2 and 3, bovine blood, mean of triplicate samples): 0.0364 min^–1
- blood-to-plasma ratio [2]: ~0.5
- permeability [3]: very low
- 14C recovered during the washout period (% of the spiked dose) ([4]; condition 2, Solvable washout after 2-hour hemodialysis): 0.2 % of the spiked dose
- intact etelcalcetide dialyzed in the first 15 minutes ([4]; condition 2, bovine whole blood, no preincubation, 2.1 μM, LC-MS/MS): 57%
- hemodialysis clearance rate relative to biotransformation (conversion to SAPC) ([5]; comparison of dialytic rate constant with kc): > 16 fold
- hemodialysis clearance ([5]; condition 1, absence of blood, from kAB, QB 50 ml/min, QD 250 ml/min): 59 mL/min
- kBA, reverse rate constant of hemodialysis clearance, reservoir B to A ([5]; model 2 fit, condition 1, absence of blood, mean of triplicate samples): 0.00932 min^–1
- Non-covalent binding to plasma proteins [6]: ~50%
- [14C]etelcalcetide biotransformation at 25 °C compared with 37 °C ([7]; [14C]etelcalcetide 10 μM, up to 6 hours, LC-14C-HRMS): slower
- sum total of monitored products as % of total M11 ([7]; 37 °C, at 1 hour): Approximately 90%
- sum total of monitored products as % of total M11 ([7]; 37 °C, at 6 hours): 77%
- kdc, rate constant of disulfide exchange SAPC to etelcalcetide (deconjugation) ([7]; model 1 fit (ADAPT 5), 37 °C, mean of duplicate samples): 0.00038 min^–1
- bound non-covalently to plasma proteins [8]: 40%
- proportion of the dose eliminated in 2 hours [9]: 24%
- plasma half-life [10]: > 170 h

Molecule: vitamin B12 [reference compound]
- dose remaining in bovine blood ([4]; condition 2, at 15 minutes, LC-MS/MS): 44%
- dose remaining in bovine blood ([4]; condition 2, at 120 minutes, LC-MS/MS): 8%
